38 sequences from the array DNA melting data of Ke et al. (doi:10.1101/2024.01.08.574731) can be followed below.

The nature of data set [1]: melting temperature; fluorescence melt of hairpins on a sequencing array, two-state fit, raised by 9.35 °C to match UV melts. Particulars: sodium 0.088 M. In a few lines: (§1)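 In 50 mM Na-HEPES pH 8.0 containing 25 mM NaCl, hairpins from the library on a sequenced MiSeq flow cell were imaged for Cy3 fluorescence at 2.5 °C steps up to 60 °C, with Cy3 and quencher oligos annealed. After normalisation to pre-quench Cy3 and to control constructs, two-state fits with bootstrapping gave melting temperature and folding enthalpy. Four replicates were combined by inverse-variance weighting, and fitted temperatures were shifted up by 9.35 °C to match UV melts.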

Data set [2] is described as follows: folding enthalpy; higher = less favourable; fluorescence melt of hairpins on a sequencing array, two-state fit. As to conditions: sodium 0.088 M. The procedure, abridged:
as §1

In the case of GATCGCCCCGGCGATC ((((((....)))))), the Tm in data set [1] was 69.2 °C. Moreover, the folding enthalpy in data set [2] was -33 kcal/mol.
The matching figures for GATCGCCCTTGCGATC ((((((....)))))): 66.9 °C and -29.8 kcal/mol.
The corresponding values for GATCGCCTAGCGATC ((((((...)))))) are 68.6 °C and -30.6 kcal/mol.
The corresponding values for GATCGCCTTCGCGATC ((((((....)))))) are 68.4 °C and -41 kcal/mol.
Turning to GATCGCGAAAGCGAAATC ((((((....)))..))), the Tm in data set [1] came out at 37.2 °C. The folding enthalpy in data set [2] is -9.22 kcal/mol.
The corresponding values for GATCGCGAAAGCGCAATC ((((((....)))..))) are 23.1 °C and -7.96 kcal/mol.
With GATCGCGAGCGCGATC ((((((....)))))), the Tm in data set [1] is 67.2 °C. Besides, in data set [2], the folding enthalpy was -35.4 kcal/mol.
For the sequence GATCGCGCGAAAGCGATC (((..(((....)))))), the Tm in data set [1] stood at 60.1 °C. The folding enthalpy in data set [2] is -25.8 kcal/mol.
The matching figures for GATCGCGGAAACGCGACC (.(((((....))))).): 49.2 °C and -10.5 kcal/mol.
In the case of GATCGCTACCGCGATC ((((((....)))))), in data set [1], the Tm came to 68.2 °C. In data set [2], the folding enthalpy was -35.1 kcal/mol.
The matching figures for GATCGCTAGTGCGATC ((((((....)))))): 67 °C and -35.2 kcal/mol.
The matching figures for GATCGCTATGGCGATC ((((((....)))))): 69.1 °C and -30.2 kcal/mol.
The corresponding values for GATCGCTCGCGCGATC ((((((....)))))) are 67.4 °C and -31.7 kcal/mol.
GATCGCTCTCGCGATC ((((((....)))))): the Tm in data set [1] was 67.6 °C. Besides, the folding enthalpy in data set [2] is -34.2 kcal/mol.
The matching figures for GATCGCTCTTGCGATC ((((((....)))))): 68 °C and -38.9 kcal/mol.
The corresponding values for GATCGCTGATGCGATC ((((((....)))))) are 67.2 °C and -34.8 kcal/mol.
The matching figures for GATCGCTGGCGCGATC ((((((....)))))): 65.9 °C and -35.7 kcal/mol.
As for GATCGCTGGGCGATC ((((((...)))))), the Tm in data set [1] amounted to 68.8 °C. Besides, the folding enthalpy in data set [2] was -35.6 kcal/mol.
The corresponding values for GATCGCTGGGGCGATC ((((((....)))))) are 69.1 °C and -32.2 kcal/mol.
As to GATCGCTGTTGCGATC ((((((....)))))), the Tm in data set [1] stood at 67.8 °C. Besides, in data set [2], the folding enthalpy was -28.7 kcal/mol.
The matching figures for GATCGCTTCGGCGATC ((((((....)))))): 67.6 °C and -35.6 kcal/mol.
The matching figures for GATCGCTTGAGCGATC ((((((....)))))): 67.6 °C and -27.6 kcal/mol.
In the case of GATCGCTTGGCGATC ((((((...)))))), the Tm in data set [1] came out at 68.8 °C. For the same sequence, the folding enthalpy in data set [2] was -41.3 kcal/mol.
For GATCGCTTGTGCGATC ((((((....)))))), the Tm in data set [1] was 68 °C. For the same sequence, the folding enthalpy in data set [2] is -21.5 kcal/mol.
The corresponding values for GATCGGAAAACCGATC ((((((....)))))) are 51.2 °C and -35.5 kcal/mol.
The matching figures for GATCGGAACACCGATC ((((((....)))))): 55.2 °C and -39.9 kcal/mol.
As for GATCGGAACTCCGATC ((((((....)))))), the Tm in data set [1] came out at 55.2 °C. The folding enthalpy in data set [2] was -45.1 kcal/mol.
The corresponding values for GATCGGACGTCCGATC ((((((....)))))) are 62.7 °C and -47.5 kcal/mol.
The corresponding values for GATCGGACTCCCGATC ((((((....)))))) are 53.8 °C and -35.3 kcal/mol.
The corresponding values for GATCGGACTCCGATC ((((((...)))))) are 55.2 °C and -33.8 kcal/mol.
For GATCGGAGATCCGATC ((((((....)))))), the Tm in data set [1] was found to be 56 °C. Besides, the folding enthalpy in data set [2] was -27.6 kcal/mol.
The matching figures for GATCGGAGGACCGATC ((((((....)))))): 53.3 °C and -31.2 kcal/mol.
The matching figures for GATCGGATATCCGATC ((((((....)))))): 58.3 °C and -42.9 kcal/mol.
For GATCGGATCGCCGATC ((((((....)))))), the Tm in data set [1] stood at 55.8 °C. Also, in data set [2], the folding enthalpy is -32.2 kcal/mol.
The matching figures for GATCGGATGACCGATC ((((((....)))))): 55.8 °C and -29.8 kcal/mol.
The matching figures for GATCGGATTCCCGATC ((((((....)))))): 55.5 °C and -36 kcal/mol.
The corresponding values for GATCGGCAAACCGATC ((((((....)))))) are 56.5 °C and -36.1 kcal/mol.
Regarding GATCGGCAACCCGATC ((((((....)))))), the Tm in data set [1] came to 54.4 °C. Also, the folding enthalpy in data set [2] was -38.5 kcal/mol.
